TRPC6 inhibitor – inhibitors of mouse TRPC6 channel | 310,000 tested, 1.1% active | HEK293-TRPC6, membrane potential dye, ACh-evoked depolarization; stronger effect = lower value | B-score at 10 µM | AID 2553 | Q61143;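 active means B-score under library mean minus 3 SD, initial fluorescence not abnormally high, positive integrated signal ratio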;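 further: B-score derived from integrated fluorescence ratio over the kinetic read; more negative B-score means stronger inhibition of depolarization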
Target sequence (Q61143 whole entry, looked up): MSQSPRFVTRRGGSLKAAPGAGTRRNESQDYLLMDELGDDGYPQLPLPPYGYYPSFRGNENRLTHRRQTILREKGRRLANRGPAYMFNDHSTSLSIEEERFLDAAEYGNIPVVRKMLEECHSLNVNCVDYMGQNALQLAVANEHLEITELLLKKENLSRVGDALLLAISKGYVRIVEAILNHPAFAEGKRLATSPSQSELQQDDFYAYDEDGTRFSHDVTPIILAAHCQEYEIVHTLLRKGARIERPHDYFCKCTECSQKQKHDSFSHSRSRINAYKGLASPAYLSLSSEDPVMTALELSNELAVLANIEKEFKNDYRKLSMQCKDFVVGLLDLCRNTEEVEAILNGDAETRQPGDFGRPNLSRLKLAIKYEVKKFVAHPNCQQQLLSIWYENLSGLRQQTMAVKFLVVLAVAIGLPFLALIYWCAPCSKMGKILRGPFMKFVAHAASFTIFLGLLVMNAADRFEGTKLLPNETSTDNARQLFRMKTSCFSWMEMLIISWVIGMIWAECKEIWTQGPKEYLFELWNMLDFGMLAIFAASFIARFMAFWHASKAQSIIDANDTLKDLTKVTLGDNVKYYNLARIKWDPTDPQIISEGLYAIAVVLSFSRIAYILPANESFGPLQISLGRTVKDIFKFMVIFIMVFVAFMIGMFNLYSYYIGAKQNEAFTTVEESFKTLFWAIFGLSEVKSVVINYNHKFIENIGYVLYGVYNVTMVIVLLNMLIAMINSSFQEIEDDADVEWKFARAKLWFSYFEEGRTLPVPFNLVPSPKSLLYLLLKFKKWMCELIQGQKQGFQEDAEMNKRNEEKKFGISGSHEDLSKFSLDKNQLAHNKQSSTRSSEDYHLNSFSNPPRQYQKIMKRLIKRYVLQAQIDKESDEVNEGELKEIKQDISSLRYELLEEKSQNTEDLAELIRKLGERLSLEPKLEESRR
TRPC4 inh – TRPC4 (mouse) channel inhibition; Q9QUQ5; HEK293 TRPC4beta/mu-opioid, DAMGO-evoked Fluo4 calcium flux; stronger effect = lower value; B-score at 10 µM; 300,000 tested, 0.39% active; AID 2247;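 active means B-score over 3 SD under the library average, no early fluorescence shift, positive overall ratio signal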
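Assay system: Stable TRPC4beta/mu-opioid receptor HEK293 cells | Reagent: DAMGO in two steps, submaximal then maximal | Compound dosing: Single concentration per test compound | Signal: Fluo4 Ca2+ flux fluorescence | Evaluation: Per-well B score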
TRPC4 potent – allosterically enhances the mouse TRPC4 cation channel | 310,000 tested, 0.42% active | B-score at 10 µM | AID 2227 | Q9QUQ5 | HEK293 TRPC4beta/mu-opioid, DAMGO EC20, Fluo-4 Ca2+ flux; stronger effect = higher value;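 active means B-score of calcium response area above 5 SD of library B-scores, with initial fluorescence ratio within 5 SD of library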
TRPC6 activator – mouse TRPC6 channel activation; 310,000 tested, 0.13% active; B-score at 10 µM; Q61143; HEK293-TRPC6 membrane potential dye fluorescence; stronger effect = higher value;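 active means B-score of the integrated fluorescence ratio above library mean plus 3 SD, and starting fluorescence ratio within library mean plus 5 SD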;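 further: higher score means more depolarization so channel activation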
TRPC4 agonist – opens the mouse TRPC4 cation channel | B-score at 10 µM | AID 2237 | HEK293 TRPC4beta/mu-opioid, Fluo4 calcium fluorescence; stronger effect = higher value | 310,000 tested, 0.49% active | Q9QUQ5;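 active means B-score above 5 SD of library B-scores, and initial fluorescence ratio not above library mean plus 5 SD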;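 further: positive B-score marks a calcium rise read as TRPC4 activation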
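System: HEK293 cells stably co-expressing mouse TRPC4beta and mu-opioid receptor; Schedule: Fluo4 dye loading 45 min at room temperature, 110 s recording; Detection: Fluo4 fluorescence, kinetic; Evaluation: B-scored integrated calcium fluorescence ratio; Controls: buffer (low) and maximal DAMGO (high).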
TRPC4 spec 2 – second check of whether TRPC6 inhibitors also affect mouse TRPC4; shares compounds with TRPC6 inhibitor; HEK293 TRPC4/MOR, membrane potential dye fluorescence; channel activated by saturating DAMGO dose; inhibition, % at 10 µM; 920 tested, 42% active; AID 2776;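 active means compounds whose fluorescence signal differed from control wells by over 3 SD, either direction, in both duplicate plates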
TRPC4 spec – mouse TRPC4 off-target activity of TRPC6 inhibitors | shares compounds with TRPC6 inhibitor | HEK293 TRPC4/mu-opioid, membrane potential fluorescence | activity change, negative = inhibition, % at 10 µM | 920 tested, 61% active | AID 2777;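 active means rise or fall in signal beyond 3 SD of buffer-only wells in both replicate plates, either sign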;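 further: integrated kinetic ratio of fluorescence range over baseline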
HEK293 MPD ctr 2-1 – second counter-screen for TRPC6 inhibitors: parental HEK293 cells; shares compounds with TRPC6 inhibitor; parental HEK293 membrane potential dye fluorescence; maximal acetylcholine challenge after compound addition; signal change vs control, % at 10 µM; 920 tested, 31% active;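 active means membrane potential signal moving either way by over 3 SD of the maximum-effect control, in both duplicate plates, meaning non-specific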
HEK293 MPD ctr-1 – parental HEK293 nonspecific activity of TRPC6 inhibitors; membrane potential signal change, % at 10 µM; 920 tested, 60% active; shares compounds with TRPC6 inhibitor; parental HEK293 membrane potential dye fluorescence;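 active means membrane potential signal shifting up or down by more than 3 SD of buffer-only wells, on both duplicate plates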
HEK293 MPD ctr-2 – counter-screen for TRPC6 modulators: effect in parental HEK293 cells; shares compounds with TRPC6 inhibitor; membrane potential dye fluorescence; membrane potential signal change, % at 10 µM; 2,400 tested, 51% active; AID 488924;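 active means membrane potential signal moves up or down beyond 5 SD from buffer-only wells, on both duplicate plates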
HEK293 MPD ctr 2-2 – parental HEK293 nonspecific activity of TRPC6 modulators, second screen. shares compounds with TRPC6 inhibitor. membrane potential dye fluorescence; after compound, maximal acetylcholine stimulation. inhibition, % at 10 µM. 2,400 tested, 14% active. AID 488926;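 active means membrane potential signal drops by more than 5 SD from the mean control signal, in both duplicate plates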
TRPC4 ctr mod – mouse TRPC4 off-target activity of TRPC6 modulators; HEK293 TRPC4/mu-opioid, membrane potential fluorescence; 2,400 tested, 69% active; shares compounds with TRPC6 inhibitor; AID 488927; percent change from control (negative = decrease, positive = increase), % at 10 µM;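 active means membrane potential signal moved up or down beyond 5 SD of buffer control wells, in both duplicate plates, actives on both sides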
TRPC4 ctr inh 2 – mouse TRPC4 off-target activity of TRPC6 modulators, second screen | shares compounds with TRPC6 inhibitor | HEK293 TRPC4/mu-opioid, membrane potential dye fluorescence; stimulated with maximal-effect DAMGO | inhibition, % at 10 µM | 2,400 tested, 55% active;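 active means drop in membrane potential signal beyond 5 SD of the control wells in both duplicate plates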;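 further: TRPC4 counter screen for TRPC6 hits run under conditions tuned for TRPC6 not TRPC4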
TRPC6 block conf – mouse TRPC6 inhibitor confirmation | shares compounds with TRPC6 inhibitor | HEK293-TRPC6, membrane potential dye, ACh-evoked depolarization | inhibition, % at 10 µM | 3,300 tested, 43% active | AID 488960;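 active means fluorescence ratio falls more than 5 SD below the full-stimulation control mean, in both duplicate runs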;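 further: integrated fluorescence ratio of peak minus minimum over baseline after agonist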
TRPC6 act confirm – mouse TRPC6 activator confirmation; shares compounds with TRPC6 inhibitor; HEK293-TRPC6 membrane potential dye fluorescence, FDSS; AID 488961; 2,800 tested, 11% active; activation, % at 10 µM;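 active means ratio signal rise beyond 5 SD above unstimulated control wells' mean, seen in both duplicate runs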
Of the large screens only hits and unclear results are named; the others gave an inactive call (follow-up assays come after a bar, where shown). Sampled rows, rich in hits. Any-hit rate of the full collection: about 2.3%.

CCOc1cccc2sc(N(CCCN(C)C)C(=O)c3ccc(S(=O)(=O)N(C)CC4CCCO4)cc3)nc12 (stereo not drawn)	TRPC6 inhibitor -7.4 | TRPC4 spec 2 48% | TRPC4 spec -14% | HEK293 MPD ctr 2-1 inactive | HEK293 MPD ctr-1 inactive | TRPC6 block conf inactive | TRPC6 act confirm inactive
CN(C)CCCN(C(=O)c1ccco1)c1nc2ccc(Br)cc2s1	TRPC6 inhibitor -8.1 | HEK293 MPD ctr-2 -120% | HEK293 MPD ctr 2-2 inactive | TRPC4 ctr mod -34% | TRPC4 ctr inh 2 71% | TRPC6 block conf inactive | TRPC6 act confirm inactive
O=C(CSc1nnc(NC(=O)c2ccccc2F)s1)NCC1CCCO1 (stereo not drawn)	none
COc1cc(C2/C(=C(\O)c3ccc4c(c3)OCCO4)C(=O)C(=O)N2Cc2ccco2)cc(OC)c1OC (stereo not drawn)	none
N=c1c(C(=O)NCc2ccc3c(c2)OCO3)cc2c(=O)n3ccccc3nc2n1CC1CCCO1 (stereo not drawn)	none
O=C1CC(=O)Nc2cc(S(=O)(=O)NCc3cccs3)ccc2N1	none
COc1ccc(C(=O)C2CCCN(Cc3cccn3-c3ccccn3)C2)cc1F (stereo not drawn)	TRPC6 inhibitor -12 | TRPC4 spec 2 16% | TRPC4 spec inactive | HEK293 MPD ctr 2-1 21% | HEK293 MPD ctr-1 -0.1% | TRPC6 block conf 107% | TRPC6 act confirm inactive
CCOC(=O)c1c(NC(=O)C2CCCO2)sc(C)c1C (stereo not drawn)	none
COc1cccc(C(=O)Nc2ccc3nc(N4CCOCC4)cc(C)c3c2)c1	TRPC6 inhibitor -5.9 | HEK293 MPD ctr-2 -154% | HEK293 MPD ctr 2-2 inactive | TRPC4 ctr mod -26% | TRPC4 ctr inh 2 30% | TRPC6 block conf inactive | TRPC6 act confirm inactive
COc1ccc(F)cc1S(=O)(=O)N1CCN(C(=O)c2ccco2)CC1	none
O=C(Nc1ccccc1Br)c1ccc(N2CCCC2=O)cc1	none
CC/C(=C/c1sc2ccccc2[n+]1CC)SC	none
COc1ccc(-c2n[nH]c(C)c2-c2cc(OC)ccc2O)cc1	TRPC6 inhibitor -6 | HEK293 MPD ctr-2 inactive | HEK293 MPD ctr 2-2 inactive | TRPC4 ctr mod inactive | TRPC4 ctr inh 2 inactive | TRPC6 block conf inactive | TRPC6 act confirm inactive
O=C(COc1cccc2cccnc12)N1CCc2ccccc2C1	TRPC6 inhibitor -6.2 | HEK293 MPD ctr-2 -126% | HEK293 MPD ctr 2-2 inactive | TRPC4 ctr mod -22% | TRPC4 ctr inh 2 inactive | TRPC6 block conf inactive | TRPC6 act confirm inactive
CCCc1ccc(OCc2ccc(C(=O)NN)o2)c(OC)c1	none
Cc1ccccc1C(=O)N/N=C/c1ccc([N+](=O)[O-])s1	TRPC6 inhibitor -6.1, TRPC6 activator 12.5 | HEK293 MPD ctr-2 inactive | HEK293 MPD ctr 2-2 inactive | TRPC4 ctr mod 13.0% | TRPC4 ctr inh 2 inactive | TRPC6 block conf inactive | TRPC6 act confirm inactive
O=C(CNC(=O)c1ccc(Br)o1)Nc1ncccc1O	none
CCOC(=O)c1c(O)c2ccccc2n(CC)c1=O	none
CCCCn1nc(NS(=O)(=O)c2cccc3nonc23)c2cc3cccc(C)c3nc21	none
COc1ccc(NS(=O)(=O)c2cccc(C(=O)O)c2)cc1	TRPC6 inhibitor -5.39 | HEK293 MPD ctr-2 inactive | HEK293 MPD ctr 2-2 inactive | TRPC4 ctr mod inactive | TRPC4 ctr inh 2 inactive | TRPC6 block conf inactive | TRPC6 act confirm inactive
O=C(Nc1cc2c3c(c1)C1CCCC1CN3CC1CCCC21)c1ccccc1 (stereo not drawn)	TRPC6 inhibitor -5.9 | HEK293 MPD ctr-2 -70% | HEK293 MPD ctr 2-2 inactive | TRPC4 ctr mod -16% | TRPC4 ctr inh 2 inactive | TRPC6 block conf inactive | TRPC6 act confirm inactive
CCN1CCN(c2ccc(NC(=O)CCc3c(C)nc4c(-c5ccc(F)cc5)c(C)nn4c3C)cc2)CC1	none
COc1ccc(C(=O)N2CCC(C(=O)O)CC2)c2ccccc12	none
Nc1cc(=O)[nH]c(=O)n1Cc1ccco1	TRPC6 inhibitor -5.35 | HEK293 MPD ctr-2 inactive | HEK293 MPD ctr 2-2 inactive | TRPC4 ctr mod inactive | TRPC4 ctr inh 2 inactive | TRPC6 block conf inactive | TRPC6 act confirm inactive
CCOC(=O)c1c(N)n(C2CC(C)(C)NC(C)(C)C2)c2nc3ccccc3nc12	TRPC6 inhibitor -5.4 | HEK293 MPD ctr-2 -294% | HEK293 MPD ctr 2-2 inactive | TRPC4 ctr mod -55% | TRPC4 ctr inh 2 43% | TRPC6 block conf inactive | TRPC6 act confirm inactive
C=CCc1ccc(OCC(O)CN2CCN(Cc3ccc(Cl)cc3)CC2)c(OC)c1 (stereo not drawn)	TRPC4 potent 10
COc1ccc(-n2c(O)c(/C=N/NS(=O)(=O)c3ccc(C)cc3)c3ccccc3c2=O)cc1OC	TRPC6 activator 29 | HEK293 MPD ctr-2 242% | HEK293 MPD ctr 2-2 inactive | TRPC4 ctr mod 11% | TRPC4 ctr inh 2 inactive | TRPC6 block conf inactive | TRPC6 act confirm 96%
O=C(/C=C/c1cn(CC(O)CN2CCCCCC2)c2ccccc12)c1cccs1 (stereo not drawn)	TRPC6 inhibitor -6.1 | HEK293 MPD ctr-2 652% | HEK293 MPD ctr 2-2 inactive | TRPC4 ctr mod -21% | TRPC4 ctr inh 2 88% | TRPC6 block conf 62% | TRPC6 act confirm inactive
